Measured values collected from several papers.
Each line is one published result; the experiments were not run side by side.
Target: Tyrosine-protein kinase ABL2 (ABL2, Homo sapiens, UniProt P42684)

SMILES	test	conditions	quantity	value
C#Cc1n[nH]c2c(-c3cn([C@@H](C)c4ccccn4)c(=O)[nH]c3=O)cc(F)cc12	enzyme activity, inhibitor	0.1 µM	inhibition	5.9%
COc1cc(Nc2ncc(F)c(Nc3ccc4c(n3)NC(=O)C(C)(C)O4)n2)cc(OC)c1OC	binding, competition with immobilised ligand	10 µM	inhibition	77%
COc1ncccc1-c1cnn2ccc(N3CCN(C(=O)OC(C)C)CC3)nc12	binding, competition with immobilised ligand	1 µM	remaining binding	100%
Nc1ncc(-c2nc(N3CCOCC3)nc(N3CCOCC3)n2)c(C(F)F)n1	binding, competition with immobilised ligand	10 µM	remaining binding	99%
Cn1cc(-c2cc(F)cc(N3CCn4c(cc5c4CCCC5)C3=O)c2CO)cc(Nc2ccc(N3CCN(C4COC4)CC3)cn2)c1=O	enzyme activity, inhibitor	0.1 µM	inhibition	11%
CC(C)(C)c1cc(C=C(C#N)C#N)cc(Br)c1O	enzyme activity, inhibitor	0.5 µM	remaining activity	57.1%
C#Cc1n[nH]c2c(-c3cn([C@@H](C)c4ccccc4)c(=O)[nH]c3=O)cc(F)cc12	enzyme activity, inhibitor	0.1 µM	inhibition	2.4%
Cn1cncc1[C@](O)(COc1ccc(C#N)cc1-c1ccc(OC(F)(F)F)cc1)c1ccc(C#N)cc1	cell-free assay, competition with immobilised ligand	1 µM	remaining binding	83%
Cc1nn(C)cc1-c1nc2c(N3CCN(Cc4ccc(Cl)cc4)CC3)c(Cl)cnc2[nH]1	binding, competition with immobilised ligand	1 µM	remaining binding	100%
Cn1cc(-c2cccc(N3CCc4c(sc5c4CC(C)(C)C5)C3=O)c2CO)cc(Nc2ccncn2)c1=O	enzyme activity, inhibitor	1 µM	inhibition	4%
O=c1[nH]c2ccccc2n1C1CCN(Cc2ccc(-c3[nH]c4cc5ncnc5cc4nc3-c3ccccc3)cc2)CC1	cell-free assay	0.5 µM	remaining signal	96.8%
